Calb FLC = C. albicans growth inhibition with fluconazole, primary screen, CaCi-2 strain, Alamar Blue fluorescence | C. albicans CaCi-2 (fluconazole-resistant clinical isolate) + fluconazole, 48 h | growth inhibition, % (concentration not given with the values) | 300,000 compounds, 0.57% hits | AID 1979, 2009;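 active = growth inhibition above about 58% in most replicates, limit read from the data, passing the limit was not always enough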;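 also: all wells also contain fluconazole at 8 µg/ml as a sub-toxic cotreatment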
NALP1 yeast inh = NALP1 inflammasome inhibitors in reconstituted yeast, colorimetric, S. cerevisiae, triplicate retest; S. cerevisiae NALP1/ASC/caspase-1 growth, X-gal OD620, 72 h; AID 2071, 2009; 280,000 compounds, 0.61% hits; inhibition, % at 10 µM; in the data active = inhibition mostly above about 24%, no sharp cut-off; inactive = mostly below about 32%
PolyA inh = polyadenylation inhibitors in yeast reporter cells, primary screen, luminescence, S. cerevisiae. 300,000 compounds, 0.02% hits. activity score, % at 12 µM. S. cerevisiae SKY197-pL101 polyadenylation reporter, beta-gal luminescence; efflux-impaired pdr1/pdr3 knockout yeast; score 100 = 6 SD above DMSO. AID 1875, 2009;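 active = lowest replicate activity score at least 50, where 100 means six control SD above control mean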;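 also: yeast exposed to compound for 9 h at 30 °C; higher score means more reporter readthrough which indicates perturbed polyadenylation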
NALP3 yeast inh = NALP3 inflammasome inhibitors in reconstituted yeast, primary screen, luminescence, uHTS | 330,000 compounds, 0.39% hits | Yeast reconstituted NLRP3/ASC/caspase-1, beta-gal luminescence, 24 h | inhibition, % at 10 µM | AID 2825, 2010;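 active = inhibition of 50% or more; inactive = inhibition below 50%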
T cruzi repl = inhibitors of intracellular T. cruzi growth, primary screen, luminescence, NIH3T3 host cells; T. cruzi beta-gal in NIH3T3, 90 h; inhibition, % (no concentration beside the values); 300,000 compounds, 1.4% hits;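 active = mean inhibition across valid replicates above about 55%, limit read from the data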;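 also: signal also drops with host cell toxicity which is not excluded here; higher percent means less beta-gal luminescence so fewer parasites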
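compound dosing = single 50 nL compound addition per well in DMSO | material = NIH/3T3 host cells with β-galactosidase reporter T. cruzi | input = 5,000 host fibroblasts per well | timing = ≥90 h infection period, 3 h prior cell attachment | read-out basis = percent inhibition of parasite-derived β-gal signal | detection = GalScreen β-gal luminescence, detergent lysis, 60 min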
Lmaj promast = Leishmania major promastigote growth inhibition, primary screen; Leishmania major promastigotes, resazurin fluorescence viability; inhibition, % at 10 µM; 200,000 compounds, 9% hits; in the data active = inhibition above about 50%;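 also: promastigotes grown with compound for 44 hours at 28 °C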
Of the large screens only hits and unclear results are named; the others gave an inactive call. This is one part of a sample in which hits are shown more often than they occur.

COCCNCC1C(Oc2ccc(Cl)cc2)C(=O)N1c1ccccc1C (configuration not stated)	none
CCOc1ccc(CSC2=NCCN2)cc1[N+](=O)[O-]	none
CCOC(=O)c1ccc(NC(=O)CSc2nnc(CNC(=O)c3ccccc3F)o2)cc1	Lmaj promast 91
COc1cccc(-c2nc(NC(C)C)c3ccccc3n2)c1O	Calb FLC 86, Lmaj promast 56
CC(=O)Nc1ccc(S(=O)(=O)NCc2nc(-c3ccccc3Cl)no2)cc1	none (no result: Lmaj promast)
COc1ccc(CCNCC(=O)Nc2ccc(C(=O)N3CCCCC3)cc2)cc1	none (no result: Lmaj promast)
O=C(Nc1ccccc1O)c1ccccc1O	none
NC1=NC(=O)/C(=C/c2c(OS(=O)(=O)c3ccc(Cl)cc3)ccc3ccccc23)S1	Lmaj promast 61
CCOC(=O)c1nnn(-c2nonc2N)c1-c1ccc(F)cc1	none
Cc1[nH]nc2c1C(c1ccc(-c3ccc(Cl)cc3)o1)C(C#N)=C(N)O2 (configuration not stated)	Lmaj promast 100
Oc1ccc(/C=N/Nc2ccnc3cc(Cl)ccc23)c(O)c1O	none (no result: Lmaj promast)
CN1CCN(c2ccccc2NC(=O)c2cccc([N+](=O)[O-])c2)CC1	none
CCN(CC)S(=O)(=O)c1ccc(N(C)C)c(NC(=O)C2CCCC2)c1	none (no result: Lmaj promast)
Cc1cc(C)n(-c2nc(Nc3ccccc3C(F)(F)F)nc(-n3nc(C)cc3C)n2)n1	T cruzi repl inconclusive, Lmaj promast 100.3
CCOC(=O)C1=C(C)NC(=S)NC1c1ccc(OC(=O)c2ccco2)cc1 (configuration not stated)	none
Cc1noc(C)c1S(=O)(=O)N1CCCC(C(=O)N2CCN(C3CCCCC3)CC2)C1 (configuration not stated)	Lmaj promast 92.7
COc1ccc(NC(=S)Nc2ccc(C)c(S(=O)(=O)N3CCCCC3)c2)cc1	Lmaj promast 76.3
CN/C(=C/[N+](=O)[O-])NCCSCc1ccc(CN(C)C)o1	none (no result: Calb FLC)
COc1ccc(C2Oc3ccccc3C3=C2C(c2cccs2)n2ncnc2N3)cc1 (configuration not stated)	Lmaj promast 69
CON(C)C(=O)CC(CN(Cc1ccccc1)C(=O)OC(C)(C)C)c1ccc(Cl)cc1 (configuration not stated)	none (no result: Calb FLC, NALP1 yeast inh, PolyA inh, T cruzi repl, Lmaj promast)
CC(=O)c1ccc(NC(=S)NCCc2ccccn2)cc1	Lmaj promast 71
Cc1sc(NC(=O)C2CSC3(C)CCC(=O)N23)nc1-c1ccccc1 (configuration not stated)	none (no result: NALP1 yeast inh, Lmaj promast)
CCOC(=O)c1ccc(NC(=O)CN2CCN(c3ccccc3)CC2)cc1	Lmaj promast 92
COc1ccc(S(=O)(=O)N2CCOCC2)cc1NC(=O)COC(=O)C1COc2ccccc2O1 (configuration not stated)	Lmaj promast 66
COc1ccc(C)cc1S(=O)(=O)N(CC(=O)Nc1cccc([N+](=O)[O-])c1)c1ccc(C)c(C)c1	PolyA inh inconclusive, Lmaj promast 50
COc1ccc(NC(=O)N2CCCCC2c2cccnc2)cc1 (configuration not stated)	T cruzi repl 66, Lmaj promast 85
O=C(O/N=C1/CCSc2ccccc21)c1ccc(F)cc1	Calb FLC 117 (no result: PolyA inh)
Cc1ccc(/C=N/N2CCN(Cc3ccccc3)CC2)s1	none
CCNC(=S)NNC(=O)c1ccccc1Cl	Lmaj promast 51
COC(=O)c1ccc2c(=O)n(CCN3CCOCC3)c(SCC(=O)Nc3ccccc3Cl)nc2c1	none (no result: Lmaj promast)
O=C(CCNC(=O)C1CCN(S(=O)(=O)c2ccc(F)cc2)CC1)NCCc1ccc(Cl)cc1	none (no result: Lmaj promast)
Clc1ccc(/C=C/c2nc3ccccc3[nH]2)c(Cl)c1	T cruzi repl 58
CCOC(=O)CNC(=S)N(Cc1cccs1)C1CCCCC1	none
Cc1cccnc1NC(=O)CNC(=O)C12CC3CC(CC(C3)C1)C2	none (no result: NALP1 yeast inh, Lmaj promast)
CCNC(=S)NNC(=O)c1c(Cl)c(C)nn1C	none
Cc1nc(N/N=C/c2ccc(O)cc2)c2cnn(-c3ccccc3)c2n1	Lmaj promast 67
CSCCC(NS(=O)(=O)c1ccc2ccccc2c1)C(=O)OCC(=O)c1ccc(C(C)C)cc1 (configuration not stated)	Lmaj promast 87 (no result: NALP3 yeast inh)
